Compound activity deposited in PubChem BioAssay by Broad Institute.
Rows were chosen to be rich in hits. Some 3.6% of all compounds tested hit in one or more screens of this group.
MITF TRPM1 HTS = activators of MITF-driven TRPM1 promoter reporter, primary screen, cell-based, SK-MEL-5, luciferase, single point. hit rate 0.75% among 300,000. activation, % at 12.5 µM. SK-MEL-5 TRPM1-promoter luciferase, 24 h; % of positive control, neutral wells = 0;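 active = mean activation of at least 80% with every replicate also reaching 80%; inconclusive = mean reaches 80% but some replicate falls short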;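 note: 0% = neutral control wells and 100% = parthenolide positive control wells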
Wnt act = Wnt/beta-catenin pathway activators, primary screen, cell-based, plate reader, single point; AID 743398, 2014; hit rate 1.2% among 300,000; Wnt/beta-catenin reporter cell assay, activator; activation, % at 9.35 µM; in the data active = activation above about 30%, passing the limit was not always enough; inconclusive = no clear call, values can overlap the other calls;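 note: 0% = neutral control wells and 100% = positive control wells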
HSF-1 act = HSF-1 activators, primary screen, NIH3T3-HGL cells, MG132 stress, luminescence, single point; hit rate 1.7% among 300,000; AID 504408, 2011; NIH3T3-HGL HSF-1 luciferase reporter, 8 h; 100% = twice DMSO control signal; activation, % at 9 µM;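 active = mean replicate activation of at least 50% with a set share of replicates each reaching 50%; inconclusive = only one of those two conditions met; inactive = mean below 50% and too few replicates reaching it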;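 note: 0% = median of the neutral control wells and 100% = twice that signal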
SR-BI DiI inh = inhibitors of SR-BI mediated HDL lipid uptake, primary screen, ldlA[mSR-BI] cells, fluorescence, single point; Scavenger receptor class B member 1 (Mus musculus), Q61009; ldlA[mSR-BI] CHO cells, DiI-HDL uptake fluorescence, 3 h; inhibition, % at 12.5 µM; hit rate 0.96% among 320,000;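 active = mean replicate inhibition of at least 70% and a set share of replicates each scoring 70 or more; inconclusive = meets just one of the two criteria; inactive = fails both criteria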;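 note: 0% = median of neutral control wells and 100% = median of positive control wells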
Target sequence (Q61009 whole entry, looked up): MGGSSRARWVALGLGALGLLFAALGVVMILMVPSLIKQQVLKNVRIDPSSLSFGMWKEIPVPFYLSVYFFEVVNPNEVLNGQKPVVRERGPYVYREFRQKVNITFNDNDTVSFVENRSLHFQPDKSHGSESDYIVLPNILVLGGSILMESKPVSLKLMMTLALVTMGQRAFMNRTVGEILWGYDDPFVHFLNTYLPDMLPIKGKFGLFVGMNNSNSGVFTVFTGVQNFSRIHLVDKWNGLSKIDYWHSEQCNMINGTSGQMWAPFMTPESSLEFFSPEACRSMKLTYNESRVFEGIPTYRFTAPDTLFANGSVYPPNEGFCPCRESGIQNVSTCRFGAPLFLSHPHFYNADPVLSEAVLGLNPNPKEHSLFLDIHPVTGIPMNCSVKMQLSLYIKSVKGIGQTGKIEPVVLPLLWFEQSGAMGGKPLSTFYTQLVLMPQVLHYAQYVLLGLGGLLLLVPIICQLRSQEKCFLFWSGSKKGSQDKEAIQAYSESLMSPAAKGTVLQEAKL
SR-BI uptake up = activators of SR-BI mediated DiI-HDL uptake, primary screen, ldlA[mSR-BI] CHO cells, DiI fluorescence. hit rate 0.096% among 320,000. 3 h; 100 = double the neutral-control signal. activation, % at 12.5 µM;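 active = mean replicate activation of at least 60% and every replicate at or above 60%; inconclusive = mean or all-replicate condition met, but not both; inactive = mean below 60% and not all replicates reaching 60%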;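 note: 0% = median plate neutral-control signal and 100% = twice that signal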
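Material: SR-BI-overexpressing, LDLR-lacking CHO cells | Dosing: Single compound concentration, delivered by pin transfer | Probe or stimulus: Labelled HDL, 10 µg/mL | Signal: Bottom-read cell fluorescence after medium removal, ex 550/em 595 nm | Schedule: 3 h, 37 °C | Evaluation: HDL uptake via cellular fluorescence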
Starred values were filed as active, the others as inactive; ? = inconclusive; . = not tested or not shown; ! = not confirmed by another sample.

SMILES	MITF TRPM1 HTS	Wnt act	HSF-1 act	SR-BI DiI inh	SR-BI uptake up
NC(=S)N/N=C/c1ccc(-c2cc(Cl)ccc2Cl)o1	-17	0	-6	99*	-99
NC(=S)N/N=C/c1ccc(-c2ccc([N+](=O)[O-])cc2)o1	14	0	14	71*	-71
COc1ccc(/C(N)=N/OC(=O)/C=C/c2ccccc2)cc1	27	?	54*	-17	17
Cc1ccc(F)cc1NC(=O)CSc1nc(Nc2ccccc2)nc(N2CCOCC2)n1	23	-3	29	65	-65
O=C(NCc1ccccc1)C(c1ccccc1)n1c(-c2ccccn2)nc2ccccc21 (configuration not stated)	.	3	.	.	.
Cc1ccc(Nc2nc(N/N=C/c3c[nH]c4ccccc34)nc(N3CCOCC3)n2)cc1	30	1	2	110*	-110
COc1ccccc1NC(=O)NC1CCCc2ccccc21 (configuration not stated)	-15	-1	2	70	-70
COc1ccc(C(=O)CC(c2ccccc2)S(=O)(=O)c2ccc(C)cc2)cc1 (configuration not stated)	.	.	2	.	.
O=C(/C=C/c1ccc([N+](=O)[O-])s1)N1CCCCC1	-88	0	61*	-9	9
Cc1ccnc(NC(=O)C2CC(=O)N(c3ccc4c(c3)OCCO4)C2)c1 (configuration not stated)	99*	46*	28	-4	4
COc1ccc(CNC(=O)Nc2ccc3c(c2)c(=O)n(C)n3Cc2cccc(C(F)(F)F)c2)cc1	.	-1	.	.	.
Cc1ccc(NC(=O)c2cc(NC(=O)c3ccco3)ccc2N2CCOCC2)cc1Cl	.	-2	45	74*	-74
CC(=O)N/N=C(/C)c1ccc(NC(=O)c2csc(C)c2C)cc1	?	8	71*	48	-48
CCc1cc(C(=O)Nc2ccc(C)cc2Br)cs1	.	70*	48	3	-3
O=C(N/N=C/c1ccccc1[N+](=O)[O-])c1ccc(COc2ccccc2-c2ccccc2)cc1	7	-5	14	77*	-77
O=C1NCC2=C1C(c1ccc(Br)cc1)Nc1ccccc1N2 (configuration not stated)	.	.	51*	-31	31
COCCCN1C(=O)C(CC(=O)NCCN2CCOCC2)CC(C(=O)N(C(C)C)C(C)C)=C1C (configuration not stated)	.	-1	.	.	.
Cc1onc(-c2ccccc2Cl)c1C(=O)N1CCN(c2nc3ccccc3s2)CC1	-22	44*	-10	21	-21
CCn1c(CC(=O)Nc2ccccc2F)nnc1SCC(=O)NC1=NCCS1	.	1	.	.	.
CCn1c2ccccc2c2cc(NC(=O)CSc3nnc(-c4cccc(OC)c4)n3N)ccc21	.	.	58*	48	-48
Cn1c(CNc2ccc(Br)cc2)nc2ccccc21	?	40*	115*	10	-10
O=C(CCCn1c(=S)[nH]c2ccc(Br)cc2c1=O)NCC1CCCO1 (configuration not stated)	.	-1	72*	11	-11
CCOC(=O)CSc1nc2c(sc3ccc([N+](=O)[O-])cc32)c(=O)n1Cc1ccco1	1	-2	254*	9	-9
CCN(C(=O)COC(=O)c1cc(-c2ccc3cc(OC)ccc3c2)nc2ccccc12)C1CCS(=O)(=O)C1 (configuration not stated)	.	.	70*	.	.
COc1ccc(OCCCSc2ncccn2)cc1	113*	.	17	12	-12
SMILES	MITF TRPM1 HTS	Wnt act	HSF-1 act	SR-BI DiI inh	SR-BI uptake up
Cc1ccc(C(=O)CSc2nnc3ccccn23)c(C)c1	12	33*	22	2	-2
CNc1cc(-c2ccc(CC#N)cc2)ncn1	.	3	.	.	.
OC12CCCCC1C(c1ccc3c(c1)OCO3)N(Cc1ccc(F)cc1)CC2 (configuration not stated)	2	.	54*	-6	6
CC(C)CNc1ncnc2c1ncn2[C@H]1CN(Cc2ccco2)C[C@@H](CO)O1	.	-2	.	.	.
COc1cccc(C(=O)NCCN2CCC(n3c(=O)[nH]c4ccccc43)CC2)c1	.	-3	.	.	.
CCOc1ccc2c(c1)-c1c(ssc1=S)C(C)(C)N2C	14	.	1	89*	-89
CNC(=O)/C=C/c1cccc(C(F)(F)F)c1	11	-1	7	-14	14
COc1c(C)cccc1C(=O)Nc1ccc(N2CCN(S(C)(=O)=O)CC2)cc1	.	27	43	8	-8
CC(C)N(C(C)C)S(=O)(=O)c1ccc(N2CCc3ccccc3C2)nc1	66	15	130*	15	-15
O=C(COc1ccccc1C(=O)c1cnn(-c2ccccc2)c1)Nc1ccc2ccccc2c1	114*	7	29	11	-11
CCn1c(C)nc2cc(C(=O)OC)ccc21	14	9	15	16	-16
COc1ccc(OC)c(CN2C(=O)c3ccccc3C2c2nnnn2Cc2ccccc2)c1 (configuration not stated)	.	-1	.	.	.
O=C(COc1ccccc1Br)NC1CC1	9	-1	12	-17	17
COCCCNC(=O)c1ccc(Cn2c(=O)c3ccccc3n(CC(=O)NCCc3ccc(OC)c(OC)c3)c2=O)cc1	-1	2	6	81*	-81
O=[N+]([O-])c1cccc(COc2cccc(CN3CCCCC3)c2)c1	1	-2	.	2	-2
NC(=O)CC(NC(=O)c1ccccc1)c1ccc(N2CCCCCCC2)c([N+](=O)[O-])c1 (configuration not stated)	4	-5	-23	-4	4
CCCC(=O)Nc1nc(-c2ccc3c(c2)OCCO3)cs1	91*	25	.	4	-4
Cc1cc(C)n(-c2nc3ccccc3nc2N2CCN(C(=O)c3ccccc3)CC2)n1	.	.	52*	.	.
COc1ccccc1CNc1nc(Nc2ccc(C)cc2C)c2sccc2n1	.	-10	.	.	.
O=C(O)C1Nc2ccc(OC(F)(F)F)cc2C2C=CCC12 (configuration not stated)	.	.	7	.	.
Cc1ccc(NC(=O)C(c2ccccc2)N2CCN(CC(=O)N3CCOCC3)CC2)cc1 (configuration not stated)	22	33*	.	1	-1
CC1=CC(=O)C=C(C)C1=NOS(=O)(=O)c1ccccc1	-29	17	27	112*	-112
O=c1nc(/C=C/c2cc([N+](=O)[O-])ccc2Cl)cc(C(F)(F)F)[nH]1	-1	.	75*	-21	21
CCOC(=O)[C@@H](NC(=O)CC[C@H]1O[C@@H](n2ccc(=O)[nH]c2=O)[C@H](O)[C@@H]1O)C(C)C	.	-1	.	.	.
C[C@@H]1CN([C@H](C)CO)C(=O)c2cc(NC(=O)Nc3ccc(C(F)(F)F)cc3)ccc2O[C@H]1CN(C)Cc1ccc(Cl)c(Cl)c1	-49	-3	.	-53	53
N#Cc1cccc(NC(=O)Nc2cccs2)c1	8	1	33	41	-41
O=C(NCc1ccccc1)c1ccc(C(=O)NCc2ccccc2)cc1	-6	-25	.	-4	4
Cc1nn(C)cc1CN(C)C(=O)C1CCC(=O)N(CCc2cccc(F)c2)C1 (configuration not stated)	.	-2	.	.	.
